Bioassay records deposited in PubChem by several laboratories.
Shown are actives, neighbours in structure and some others; about 2.6% of the full set was active somewhere.
MC4R antagonist = antagonists of human melanocortin 4 receptor (MC4R). 360,000 tested, 0.48% active. inhibition, % at 6.5 µM. P32245. MC4R-expressing cells, MTII-stimulated cAMP, LANCE TR-FRET;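 active means inhibition above its plate's cutoff, the mean of tested wells on that plate plus 3 SD, cut at about 29% in these data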;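 further: 0% = Melanotan II alone and 100% = Melanotan II plus saturating MCL0020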
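Assay system: human MC4R-expressing U2OS cells; reagent: Melanotan II stimulation of cells; dosing: 6.5 µM single dose; timing: compound 30 min, challenge 1 h, detection 1 h; signal: TR-FRET cAMP assay; replicates: one well per compound, no replicates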
ABCB6 inh 2 = blocks the human ABCB6 transporter; 360,000 tested, 0.19% active; Q9NP58; fluorescence ratio to DMSO, % at 10 µM; K562-ABCB6 porphyrin accumulation, flow cytometry, 1 h; active compounds read low; AID 602162;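 active means fluorescence ratio to DMSO below 75%, the collection mean minus 3 SD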;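 further: signal is porphyrin accumulated inside mitochondria; 100% equals median channel fluorescence of DMSO control wells; lower ratio means ABCB6 inhibition with less porphyrin fluorescence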
MC4R barr agon = human MC4R agonism via beta-arrestin. 360,000 tested, 0.98% active. activation, % at 8.9 µM. P32245. AID 540308. U2OS MC4R beta-arrestin complementation, luminescence; percent of melanotan II response, DMSO zero;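 active means activation above a per-plate cutoff, the mean activation of sample wells on that plate plus 3 SD, cut at about 8% in these data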
Granule exo inh = blocks lytic granule exocytosis; TALL-104 LAMP-1 surface exposure, flow cytometry; cells stimulated with thapsigargin and PMA; inhibition, % at 10 µM; 360,000 tested, 0.66% active;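 active means inhibition above about 55%, limit read from the data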
hiPSC survival = hiPSC single-cell survival enhancement; survival enhancement, % at 20 µM; AID 602274; ATPlite luminescence; 100% = ROCK inhibitor wells, 0% = DMSO; 360,000 tested, 0.044% active; in the data active means survival enhancement above about 18%;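 further: cells exposed to compounds for 16 hours before the ATP read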
TbMetRS inhib = Trypanosoma brucei MetRS inhibition. purified T. brucei MetRS, ATP depletion, Kinase-Glo luminescence. inhibition, % at 11.9 µM. 360,000 tested, 0.4% active;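 active means inhibition above a per-plate cutoff of the control wells' mean inhibition plus 3 SD, cut at about 5.5% in these data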;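 further: 0% = DMSO wells median and 100% = median of wells with control inhibitor compound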
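Material: T. brucei methionyl-tRNA synthetase, purified; reagent: substrates ATP, L-methionine and bulk Escherichia coli tRNA; dosing: 11.9 µM single point; timing: 15 min plus 2 h at 25 °C; detection: luminescence of leftover ATP; evaluation: % inhibition; control set: DMSO-only wells as low control; replicates: singlicate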
MC4R barr conf = human MC4R beta-arrestin agonism confirmation. activation, % at 8.9 µM. 2,400 tested, 31% active. shares compounds with MC4R barr agon. U2OS MC4R beta-arrestin recruitment, luminescence; scaled DMSO 0%, Melanotan II 100%;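 active means mean activation across replicates above the hit cutoff set in the earlier primary screen, cut at about 8% in these data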
MOR-DOR barr ag = counter-screen for MC4R agonists: agonists of mu-delta opioid heterodimer. shares compounds with MC4R barr agon. U2OS PathHunter beta-arrestin, beta-gal luminescence; percent of deltorphin B response, DMSO zero. activation, % at 9.2 µM. 2,400 tested, 5.8% active. AID 602194;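 active means mean activation across replicates exceeds the hit threshold derived in the earlier primary screen, cut at about 18% in these data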;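 further: 100% = deltorphin B at 0.9 µM final and 0% = DMSO alone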
Active calls of the source: *; · = no result shown.

SMILES	MC4R antagonist	ABCB6 inh 2	MC4R barr agon	Granule exo inh	hiPSC survival	TbMetRS inhib	MC4R barr conf	MOR-DOR barr ag
Cc1ccc(-c2nn3c(C)nnc3s2)cc1NC(=O)c1ccc(-c2cccc(Cl)c2)o1	2	95	13*	1	6	-1	0	3
CC(C)Cc1nnc(NC(=O)CCC(=O)NCc2ccccc2Cl)s1	3	99	-1	-5	0	0	·	·
Cc1ccc(S(=O)(=O)N2CCCN(S(=O)(=O)c3ccc(C(F)(F)F)cc3)CC2)cc1	-12	194	28*	0	-2	0	14*	30*
Nc1sc(-c2ccccc2)cc1-c1n[nH]c(=S)n1C1CCCCC1	-16	96	11*	18	0	2	7	8
COc1ccc(/C=N/NC(=O)c2sccc2C)c2ccccc12	-3	90	19*	-19	0	0	11*	8
CCOc1ccc(NC(=O)CSc2nc(=O)n(CCN3CCOCC3)c3c2CCCC3)cc1	3	97	-4	-2	0	-1	·	·
NC1=NC(=O)/C(=C/c2c(OS(=O)(=O)c3ccc(Cl)cc3)ccc3ccccc23)S1	7	96	9.6*	-5	-1	0	2	5
O=C(Nc1nnc(CCc2ccccc2)s1)c1cccc(F)c1	8	98	14*	-1	0	0	1	5
O=C(COC(=O)/C=C/c1ccc([N+](=O)[O-])cc1)NC(c1ccccc1)c1ccccc1	5	97	12*	3	-1	0	2	1
O=C(Nc1ccc(Br)cc1Br)Nc1cccc2[nH]c([C@@H]3O[C@H](CO)[C@@H](O)[C@H](O)[C@H]3O)nc12	7	101	-1	-1	-1	0	·	·
CCN(CC)C(=O)CSc1nc(C)cc(C)n1	-5	98	2	-6	0	-1	·	·
CN(C)C(=O)c1ccccc1Sc1cc(Cl)ccc1Cl	-7	103	-1	3	3	-2	·	·
CCOC(=O)Cc1csc(NC(=O)c2sc3nc4ccc(C)cc4cc3c2N)n1	-5	129	19*	-1	-2	-2	2	4
O=C1COc2ccc(C(=O)COC(=O)c3sc4ccccc4c3Cl)cc2N1	2	94	12*	-2	-2	0	4	4
O=C(NCCNC(=O)Nc1ccc(Cl)cc1)Nc1ccc(Cl)cc1	3	200	-1	1	-1	0	·	·
COc1ccc2c(C)nc(Nc3nc(-c4ccccc4)cc(=O)[nH]3)nc2c1	-17	91	26*	0	0	1	8.4*	3
O=C(CSc1nc2nn(-c3ccccc3)c(=O)c-2c2n1CCCCC2)c1ccc(OC(F)F)cc1	3	95	0	10	0	0	·	·
O=C1c2ccccc2C(=O)N1CN(C(=O)c1ccccc1)c1ccc(O)cc1	0	104	1	0	-3	-1	·	·
O=C(N/N=C1/CC(c2ccccc2)Oc2ccccc21)C1CC1 (stereo unspecified)	10	102	9.6*	-20	0	0	8.7*	9
COc1ccc2nc(NCc3ccccc3)[nH]c2c1	-6	96	1	1	6	1	·	·
COc1ccc([N+](=O)[O-])c(S(=O)(=O)c2ccc(Cl)cc2)n1	15	110	-3	10	0	2	·	·
COc1ccc(N2CSC3=C(C#N)C(c4cc(OC)c(OC)cc4OC)CC(=O)N3C2)c(OC)c1 (stereo unspecified)	-8	102	-1	7	-3	1	·	·
COC(=O)C1CCN(C(=O)Cn2nnc(-c3ccccc3)n2)CC1	-3	104	0	9	0	0	·	·
Cc1ccccc1-n1nc2c(c1NC(=O)COc1ccc(Cl)cc1)CS(=O)C2 (stereo unspecified)	-2	98	1	-3	-3	0	·	·
CN(C)CCCN(C(=O)COc1ccc(Cl)cc1)c1nc2ccc(F)cc2s1	6	100	1	34	-1	-1	·	·
